Laboratory results published in the EternaBench riboswitch data.

Tested on: MS2 coat protein
Experiment: apparent Kd, MS2 coat protein; higher = weaker binding; RNA-MaP array; FMN 200 µM where present
In short: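 Stalled E. coli RNA polymerase transcribed each design on Illumina sequencing-chip clusters. The clusters were titrated with SNAP-549-labelled MS2 coat protein, starting at 0.7 or 1.5 nM and doubling up to 3 µM, first without ligand and then with constant ligand, in 100 mM Tris-HCl pH 7.5, 80 mM KCl, 4 mM MgCl2, BSA, DTT, yeast tRNA and Tween-20. Green signal was normalised to red-channel RNA signal and to the control-cluster median Fmax. The apparent Kd is the median of filtered binding-curve fits made for each cluster.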

[1] = designed as: OFF switch for flavin mononucleotide, no ligand
[2] = ligand present: flavin mononucleotide, designed as: OFF switch for flavin mononucleotide
[3] = designed as: ON switch for flavin mononucleotide, no ligand
[4] = ligand present: flavin mononucleotide, designed as: ON switch for flavin mononucleotide

GGUAUGUGAGGAUAUGGGAUUGUAGACAUGAGGAUCACCCAUGUCAUGUCCGAUCAUUGCCCAGAAGGUAUCCGCU
apparent Kd [1]: 0.0256 µM | apparent Kd [2]: 0.0271 µM

GGUCCAACAUGAGGAUAUGGCACCUUAUUGGUGCCAGAAGGCAUGUCUAUAGACAUGAGGAUCACCCAUGUAAUAAAUUGGACC
apparent Kd [3]: 0.689 µM | apparent Kd [4]: 0.0478 µM

GGUCCACAUGAGGAUCACCCAUGUUAGGAUAUCUCGCCCGAGUCCAUAUGGGCCGGGCAGAGAAGGAAUGUGAA
apparent Kd [1]: 0.021 µM | apparent Kd [2]: 0.0226 µM

GGUCCAUUAUGAGGAUAUGGCACCUUAUUGGUGCCAGAAGGCAUGUGUAUUCACAUGAGGAUCACCCAUGUAAUAAAUUGGACC
apparent Kd [3]: 0.0872 µM | apparent Kd [4]: 0.02 µM

GGUCGUCACAUCUACAUGAGGAUCACCCAUGUCAAAAGACAUGAGGAUAUGCAUCCUAAUUGGAUGCAGAAGGCAUGGACGACC
apparent Kd [3]: 1.28 µM | apparent Kd [4]: 0.0668 µM

GGUGCACGCACAGGAUAUCCGGCGGAGCUCGUCGGAGAAGGGUGACAUGAGGAUCACCCAUGUACGUGCAACCCAGUUUGAGGG
apparent Kd [3]: 0.0596 µM | apparent Kd [4]: 0.0285 µM

GGUGCACGCACAGGAUAUCCGGCGGCGCUCGUCGGAGAAGGGUGACAUGAGGAUCACCCAUGUACGUGCAACUCAGUUUGAGUG
apparent Kd [3]: 0.0425 µM | apparent Kd [4]: 0.0339 µM

GGUGGACAUGAGGAUCACCCAUGUGAGGAUAUCGGCUGGCUAGUGGCGGCUGGCUUCUCGAGAAGGCGCAUAGU
apparent Kd [1]: 0.0497 µM | apparent Kd [2]: 0.0725 µM

GGUGUGGCAGGAUAUACAUCGAAGGGUGCAAAGGGCUCGGCACAUGAGGAUCACCCAUGUAGAAGGGCCUACCA
apparent Kd [1]: 0.0149 µM | apparent Kd [2]: 0.0207 µM

GGUUAUUGCAAGGAUAUGCUUUUUUUUUAUUUUGCAGAAGGUGCAACAUGAGGAUCACCCAUGUUGGAGGGUUU
apparent Kd [1]: 0.0217 µM | apparent Kd [2]: 0.0319 µM

GGUUGGCAGCUAGGAUAUGGGCGGUCACAUGAGGAUCACCCAUGUCAACAUCAAAACCAGAUUAACCAGAAGGAGCUGCGGGUU
apparent Kd [3]: 0.0148 µM | apparent Kd [4]: 0.0877 µM

GGUUGGCGAGGAUAUACAUGAGGAUCACCCAUGUGGUCCUAAAAAAAAAUAAACCUUUGUAGAAGGCGCGGGUC
apparent Kd [1]: 0.258 µM | apparent Kd [2]: 0.29 µM

GGUUGGCGAGGAUAUACAUGAGGAUCACCCAUGUGGUCCUGCGGUAGAAUCGCCCUUUGUAGAAGGCGCGGGUC
apparent Kd [1]: 0.0695 µM | apparent Kd [2]: 0.072 µM

GGUUGGUAUGAUUGGGUAUGAUACAUGAGGAUCACCCAUGUGCAGGAUAUGUUACACUCACGAUGAUAGAAGGGUAGGGUUUGA
apparent Kd [1]: 0.305 µM | apparent Kd [2]: 0.27 µM

GUAAAACAAACUAACAUGAGGAUCACCCAUGUGAGGAGGCUCAGAAGGGCGUGGAAAAUUUCCUCGCAGGAUAUGAACCUCAUU
apparent Kd [3]: 0.0708 µM | apparent Kd [4]: 0.00966 µM

GUAAAUCAUGUAGGAUAUGCAUGGCGAAGCUACGCAGAAGGACAUGAGGAUCACCCAUGUCUCUCCGUCUGCGUACAGACGGAG
apparent Kd [1]: 0.0274 µM | apparent Kd [2]: 0.188 µM

GUAAUUAUAUAGGAUAUCGAUUUUAUUAUUUAACGAGAAGGAUGAACAUGAGGAUCACCCAUGUGGUAUCAUGG
apparent Kd [1]: 0.164 µM | apparent Kd [2]: 0.177 µM

GUACAUGAGCAGAAGGGCAUUUAAUUACAUUUUUAUGUUUAUCAGAUAUGCAGGAUAUGUUAAACAUGAGGAUCACCCAUGUAC
apparent Kd [3]: 0.196 µM | apparent Kd [4]: 0.0426 µM

GUACAUGAGCAGAAGGGCAUUUAAUUAGAUUUUUAUGUUGAUCAGAUAUGCAGGAUAUGUUAAACAUGAGGAUCACCCAUGUAC
apparent Kd [3]: 0.235 µM | apparent Kd [4]: 0.0442 µM

GUACGUGGACAGAAGGUGACAUGAGGAUCACCCAUGUUAGUUGAGGUACCAGCGAUCUGCGUGAUUGAGGAUAUGUCUGCGGGC
apparent Kd [1]: 0.0119 µM | apparent Kd [2]: 0.0138 µM

GUACUGUAGUGAGGAUAUACGAGAUCGAUAGAUCGGCGAUCCAAUUAUACAUGAGGAUCACCCAUGUAGAAGGCACUUCAGUAC
apparent Kd [1]: 0.00875 µM | apparent Kd [2]: 0.0558 µM

GUACUGUAGUGAGGAUAUACGAGUACGAUAGUACGGCGAUCCAAUUAUACAUGAGGAUCACCCAUGUAGAAGGCACUUCAGUAC
apparent Kd [1]: 0.00993 µM | apparent Kd [2]: 0.0411 µM

GUAGAGGAUUGAGGAUAUGCAGAGAGAUCAUGCGCGUCGCGCACAUGAGGAUCACCCAUGUAAGAGCAGAAGGUAACUAUGGAC
apparent Kd [1]: 0.0799 µM | apparent Kd [2]: 0.0493 µM

GUAGAGUAGUGAGGAUAUACGAGAUCGAUAGAUCGGCGAUCCAUUAAUACAUGAGGAUCACCCAUGUAGAAGGCACUUCUCUAC
apparent Kd [1]: 0.00631 µM | apparent Kd [2]: 0.0767 µM

GUAGAGUAGUGAGGAUAUACGAGAUCGAUAGAUCGGCGAUCCAUUUAUACAUGAGGAUCACCCAUGUAGAAGGCACUUCUCUAC
apparent Kd [1]: 0.00626 µM | apparent Kd [2]: 0.0628 µM

GUAGAGUAGUGAGGAUAUACGAGCUCGAUAGAGCGGCGAUCCAAUAAUACAUGAGGAUCACCCAUGUAGAAGGCACUUCUCUAC
apparent Kd [1]: 0.00671 µM | apparent Kd [2]: 0.091 µM

GUAGCAAUCGGAGGAUAUUCAUUAAACAUGAGGAUCACCCAUGUUAAUUUGGGAGAAGGCCGAUUGCUACAAGAGCGAAAGCUC
apparent Kd [3]: 0.00723 µM | apparent Kd [4]: 0.00466 µM

GUAGCAUACCGAGGAUAUUCAAAUAAUAAAUAAACAUGAGGAUCACCCAUGUGGCGAAAGCCUAGGGAGAAGGCGGAAUGCUAC
apparent Kd [3]: 0.0482 µM | apparent Kd [4]: 0.0169 µM

GUAGCAUACCGAGGAUAUUCAACCGGAAACGGAACAUGAGGAUCACCCAUGUGGCGAAAGCCUUGGGAGAAGGCGGAAUGCUAC
apparent Kd [3]: 0.0775 µM | apparent Kd [4]: 0.0206 µM

GUAGCAUACCGAGGAUAUUCAGGGCAUAAAUAAACAUGAGGAUCACCCAUGUGGCGAAAGCCUAGGGAGAAGGCGGAAUGCUAC
apparent Kd [3]: 0.0185 µM | apparent Kd [4]: 0.0153 µM

GUAGCAUACCGAGGAUAUUCAGGGCGUAAAUAAACAUGAGGAUCACCCAUGUGGCGAAAGCCUAGGGAGAAGGCGGAAUGCUAC
apparent Kd [3]: 0.0171 µM | apparent Kd [4]: 0.0168 µM

GUAGCAUACCGAGGAUAUUCAGGGCGUGGAUAGACAUGAGGAUCACCCAUGUGGCGAAAGCCUAGGGAGAAGGCGGAAUGCUAC
apparent Kd [3]: 0.0269 µM | apparent Kd [4]: 0.0176 µM

GUAGCAUACCGAGGAUAUUCAUACAAUAAAUAAACAUGAGGAUCACCCAUGUGGCGAAAGCCUAGGGAGAAGGCGGAAUGCUAC
apparent Kd [3]: 0.154 µM | apparent Kd [4]: 0.0218 µM

GUAGCAUACCGAGGAUAUUCAUAUAAUAAGUAAACAUGAGGAUCACCCAUGUAGCGAGAGCCUUGGGAGAAGGCGGAAUGCUAC
apparent Kd [3]: 0.337 µM | apparent Kd [4]: 0.0581 µM

GUAGCUACAAUUAUACAUGAGGAUCACCCAUGUUACAUGGGUAAGGAUAUUGAGGUUAUUAUUGUCAAGAAGGUACUAUGCUAC
apparent Kd [3]: 0.505 µM | apparent Kd [4]: 0.0716 µM

GUAGCUAUCGGAGGAUAUUCAUACCGGAAACGGACAUGAGGAUCACCCAUGUGGAGAAAGCCUUAGGAGAAGGCCGAUAGCUAC
apparent Kd [3]: 0.033 µM | apparent Kd [4]: 0.0089 µM

GUAGCUAUCGGAGGAUAUUCAUAUCGGAAACGGACAUGAGGAUCACCCAUGUGGCUAAAGCCUUGGGAGAAGGCCGAUAGCUAC
apparent Kd [3]: 0.12 µM | apparent Kd [4]: 0.00775 µM

GUAGCUUUCCGAGGAUAUUCAUACCGGAAACGGACAUGAGGAUCACCCAUGUGGCGAAAGCCUUGGGAGAAGGCGGAAAGCUAC
apparent Kd [3]: 0.446 µM | apparent Kd [4]: 0.0234 µM

GUAGGCGACCAGAAGGGUGACAUGAGGAUCACCCAUGUAGGUGUGUUCCCGCUUAGGAGCCACCCACAGGAUAUGGUUGGUUAG
apparent Kd [3]: 0.0276 µM | apparent Kd [4]: 0.0239 µM

GUAUCGUAUGUGAGGAUAUAUUAAACCUUGGAUUUGUAGAAGGCACAUGAGGAUCACCCAUGUCCUAGUGGUCC
apparent Kd [1]: 0.0294 µM | apparent Kd [2]: 0.0333 µM

GUAUGAGCGAUAGGAUAUACUGGGAUUGAAUGGGUAGAAGGAUUUCUUGUGGGAAAGACAUGAGGAUCACCCAUGUCGCGGACC
apparent Kd [3]: 0.255 µM | apparent Kd [4]: 0.165 µM

GUAUUUUGAGGAUAUACUAUUAACCACAUGAGGAUCACCCAUGUUCUAUCAUGAAUUUAUGUAGAAGGCAGAAUGC
apparent Kd [1]: 0.0718 µM | apparent Kd [2]: 0.128 µM

GUCAACUCGUGAGGAUAUACAACACUGCUUCGGCAGUGUAUUAAGAUCACAUGAGGAUCACCCAUGUAGAAGGCACGAGCUGAU
apparent Kd [1]: 0.0144 µM | apparent Kd [2]: 0.214 µM

GUCAAGUGAGGAUAUGAUUGUACGGCAGACUAGCGUCUGCAUCAGAAGGCACAUGAGGAUCACCCAUGUUUGUC
apparent Kd [1]: 0.0191 µM | apparent Kd [2]: 0.0169 µM

GUCACACACUGCUCCGUGUCUGACAUGAGGAUCACCCAUGUGAGAAGGUAGCGUCGAAGCAACGUUAAGGAUAUCACGUGCAGU
apparent Kd [1]: 0.00668 µM | apparent Kd [2]: 0.00839 µM

GUCAGCUCGUCAGGAUAUACGUCACUGCUUCGGCAGUGUGGUAAGAUCACAUGAGGAUCACCCAUGUAGAAGGGACGAGCUGAU
apparent Kd [1]: 0.0123 µM | apparent Kd [2]: 0.291 µM

GUCAGCUCGUGAGGAUAUACAACACUGCUUCGGCAGUAUAUUAAGAUCACAUGAGGAUCACCCAUGUAGAAGGCACGAGCUGAU
apparent Kd [1]: 0.015 µM | apparent Kd [2]: 0.284 µM

GUCAGCUCGUGAGGAUAUACAACACUGCUUCGGCAGUGAAUUAAGAUCACAUGAGGAUCACCCAUGUAGAAGGCACGAGCUGAU
apparent Kd [1]: 0.017 µM | apparent Kd [2]: 0.325 µM

GUCAGCUCGUGAGGAUAUACAACACUGCUUCGGCAGUGUAUUAACAUCACAUGAGGAUCACCCAUGUAGAAGGCACGAGCUGAU
apparent Kd [1]: 0.00499 µM | apparent Kd [2]: 0.00745 µM

GUCAGCUCGUGAGGAUAUACAACACUGCUUCGGCAGUGUAUUAAGAUCACAUGAGGAUCACCCAUGUAGAAGGUACGAGCUGAU
apparent Kd [1]: 0.00856 µM | apparent Kd [2]: 0.0829 µM

GUCAGCUCGUGAGGAUAUACAACACUGCUUCGGCAGUGUAUUUAGAUCACAUGAGGAUCACCCAUGUAGAAGGCACGAGCUGAU
apparent Kd [1]: 0.0156 µM | apparent Kd [2]: 0.363 µM

GUCAGCUCGUGAGGAUAUACAACACUGCUUCGGCAUUGUAUUAAGAUCACAUGAGGAUCACCCAUGUAGAAGGCACGAGCUGAU
apparent Kd [1]: 0.0091 µM | apparent Kd [2]: 0.109 µM

GUCAGCUCGUGAGGAUAUACAUCACUGCGAAAGCAGUGUAUUAAGAUCACAUGAGGAUCACCCAUGUAGAAGGCACGAGCUGAU
apparent Kd [1]: 0.0437 µM | apparent Kd [2]: 0.626 µM

GUCAGCUCGUGAGGAUAUACAUCACUGCUUCGGCAGUGUAUUAAGAUUACAUGAGGAUCACCCAUGUAGAAGGCACGAGCUGAU
apparent Kd [1]: 0.0174 µM | apparent Kd [2]: 0.0239 µM
